Data taken from the RNAGym collection of RNA variant scans (doi:10.1002/anie.201605470).

B1: Osa-1-4 twister ribozyme (parent)
chain: CCGCCUAACACUGCCAAUGCCGGUCCCAAGCCCGGAUAAAAGUGGAGGGGGCGG

Variants of: B1
Assay: self-cleavage, relative activity (ratio to wild type); higher = more cleavage; co-transcriptional
Method in brief: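 A DNA template for a 54-nucleotide Oryza sativa twister ribozyme was synthesised with 97 % wild-type base and 1 % of each other base at the 48 positions downstream of the cleavage site. It was transcribed in vitro for 2 h at 37 °C, allowing co-transcriptional self-cleavage, then reverse-transcribed with a template-switching oligonucleotide, PCR-amplified and deep-sequenced. Cleavage status was scored from reads with or without upstream sequence. Relative activity is fraction cleaved normalised to wild type.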

Point of comparison: A7G C26G, self-cleavage 0.19. Against it:
- A7C G50C — lower, 0.04
- A7C G50U — lower, 0.04
- A7C G51A — lower, 0.04
- A7C G51C — lower, 0.02
- A7C G51U — lower, 0.03
- A7C G53A — lower, 0.06
- A7C G53C — lower, 0.01
- A7C G53U — lower, 0.03
- A7C G54A — lower, 0.05
- A7C G54C — lower, 0.05
- A7C G54U — lower, 0.06
- A7C U12A — lower, 0.05
- A7C U12C — lower, 0.04
- A7C U12G — lower, 0.09
- A7C U18A — lower, 0.04
- A7C U18C — lower, 0.06
- A7C U18G — lower, 0.08
- A7C U24A — lower, 0.04
- A7C U24C — lower, 0.03
- A7C U24G — lower, 0.01
- A7C U37A — lower, 0.02
- A7C U37C — lower, 0.06
- A7C U37G — lower, 0.07
- A7C U43A — lower, 0.06
- A7C U43C — lower, 0.04
- A7C U43G — lower, 0.06
- A7G — higher, 0.49
- A7G A8C — lower, 0.1
- A7G A8G — higher, 0.28
- A7G A8U — lower, 0.1
- A7G C9A — lower, 0.11
- A7G C9G — higher, 0.29
- A7G C9U — the same, 0.19
- A7G C11A — lower, 0.13
- A7G C11G — lower, 0.1
- A7G C11U — lower, 0.15
- A7G C14A — lower, 0.04
- A7G C14G — higher, 0.32
- A7G C14U — lower, 0.1
- A7G C15A — lower, 0.12
- A7G C15G — higher, 0.27
- A7G C15U — lower, 0.09
- A7G C20A — higher, 0.5
- A7G C20G — lower, 0.11
- A7G C20U — higher, 0.43
- A7G C21A — lower, 0.1
- A7G C21G — lower, 0.03
- A7G C21U — higher, 0.23
- A7G C25A — lower, 0.05
- A7G C25G — lower, 0.06
- A7G C25U — lower, 0.17
- A7G C26A — lower, 0.04
- A7G C26U — lower, 0.13
- A7G C27A — lower, 0.07
- A7G C27G — lower, 0.07
- A7G C27U — lower, 0.1
- A7G C31A — lower, 0.03
- A7G C31G — lower, 0.14
- A7G C31U — lower, 0.09
- A7G C32A — lower, 0.05
- A7G C32G — lower, 0.09
- A7G C32U — lower, 0.08
- A7G C33A — lower, 0.07
- A7G C33G — lower, 0.03
- A7G C33U — lower, 0.13
- A7G C52A — higher, 0.29
- A7G C52G — higher, 0.32
- A7G C52U — higher, 0.55
- A7G G13A — lower, 0.06
- A7G G13C — lower, 0.03
- A7G G13U — lower, 0.02
- A7G G19A — lower, 0.15
- A7G G19C — lower, 0.06
- A7G G19U — lower, 0.07
- A7G G22A — lower, 0.18
- A7G G22C — lower, 0.08
- A7G G22U — lower, 0.1
- A7G G23A — lower, 0.14
- A7G G23C — lower, 0.06
- A7G G23U — lower, 0.04
- A7G G30A — lower, 0.04
- A7G G30C — lower, 0.03
- A7G G30U — lower, 0.05
